Experimental data from ChEMBL document CHEMBL4834436, “Discovery of the S1P2 Antagonist GLPG2938 (1-[2-Ethoxy-6-(trifluoromethyl)-4-pyridyl]-3-[[5-methyl-6-[1-methyl-3-(trifluoromethyl)pyrazol-4-yl]pyridazin-3-yl]methyl]urea), a Preclinical Candidate for the Treatment of Idiopathic Pulmonary Fibrosis” (J Med Chem, 2021).
Active and inactive are the calls of the source. The calls are words filed in the database; no cut-off is given here.

Tests used:
[1] = biological target: T1, Sphingosine 1-phosphate receptor 2 (Homo sapiens, UniProt O95136); test: Antagonist activity at human S1P2 receptor expressed in CHO cells assessed as EC80 S1P-induced calcium flux measured for 3 mins by fluorescence assay; type: functional, cell-based
How it was run: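 Same dye-loaded, starved human S1P2-CHO cells; after agonist readout, 15 min at 37 °C, then stimulated with S1P at EC80, fluorescence read 3 min. Max/baseline ratio normalized to vehicle and S1P EC80. 10-point 1/3 dilutions from 20 μM final; IC50 derived; geometric mean of ≥2 runs.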

[2] = biological target: T1, Sphingosine 1-phosphate receptor 2; test: Antagonist activity at recombinant human S1P2 receptor expressed in CHO cells assessed as EC80 S1P-induced activation incubated for 4 hrs in presence of [35S]GTPgammaS by Topcount reader; type: functional, cell-based
How it was run: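 Membranes from stable lines overexpressing recombinant human S1P2, preincubated with PVT-WGA SPA beads, mixed with compound serial dilutions, [35S]GTPγS and S1P at EC80. Incubated 4 h at room temperature, centrifuged, scintillation counted. Antagonist mode; IC50 as geometric mean of ≥2 runs.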

[3] = biological target: T1, Sphingosine 1-phosphate receptor 2; test: Antagonist activity at recombinant human S1P2 receptor in HFL1 cells assessed as inhibition of EC80 S1P-induced IL8 release incubated for 16 to 24 hrs in absence of HSA by ELISA; type: functional, cell-based
How it was run: (§1)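 HFL-1 lung fibroblasts seeded in 96- or 384-well plates, then medium replaced by starvation medium with 1% heat-inactivated FBS, ±1.95% HSA (2% HSA condition), 16–24 h. 10-point 1/3 dilutions, 30 μM top final, 1 h, then S1P at EC80 (without HSA: 1 μM 96-well or 0.5 μM 384-well; with HSA: 5 or 2 μM).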

[4] = Intrinsic clearance unbound in mouse liver microsomes at 1 uM […] by LC-MS/MS analysis; type: ADME, Microsome
[5] = Intrinsic clearance unbound in human liver microsomes at 1 uM […] by LC-MS/MS analysis; type: ADME, Microsome
[6] = biological target: T1, Sphingosine 1-phosphate receptor 2; test: Antagonist activity at recombinant human S1P2 receptor in HFL1 cells assessed as inhibition of EC80 S1P-induced IL8 release incubated for 16 to 24 hrs in presence of 2% HSA by ELISA; type: functional, cell-based; how it was run: as §1
[7] = biological target: T1, Sphingosine 1-phosphate receptor 2; test: Antagonist activity at recombinant human S1P2 receptor in HFL1 cells assessed as inhibition of EC80 S1P-induced IL8 release measured as unbound concentration incubated for 16 to 24 hrs in presence of 2% HSA by ELISA; type: functional, cell-based; settings: filed as antagonist, time 16-24 hrs
How it was run: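 IL8 IC50 from the 2% HSA condition converted to free IC50 = IC50 × fu,medium, where fu,medium is estimated from human plasma protein binding fraction unbound and the serum percentage used in the assay.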

[8] = biological target: T1, Sphingosine 1-phosphate receptor 2; test: Agonist activity at human S1P2 receptor expressed in CHO cells assessed as calcium flux measured for 3 mins by fluorescence assay; type: functional, cell-based; settings: read-out: IC50 (the source's name)
How it was run: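 CHO cells stably overexpressing human S1P2, seeded overnight at 37 °C/5% CO2, washed and starved 1 h in F-12 with 0.1% fatty-acid-free BSA, loaded with Fluo 8 dye with 5 mM probenecid. Compound added, fluorescence read 3 min; max/baseline ratio normalized to vehicle and S1P EC100. 10-point 1/3 dilutions from 23.3 μM final; EC50 derived; geometric mean of ≥2 runs.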

[9] = biological target: T1, Sphingosine 1-phosphate receptor 2; test: Displacement of radio labeled-SIP from human recombinant S1P2 receptor expressed in CHO cell membranes […] by radioligand based competition binding assay; parameters: species or system Membrane
Mus musculus = test: Antifibrotic activity against intranasal bleomycin-induced C57BL/6 mouse lung fibrosis model assessed as reduction in Ashcroft score at 50 mg/kg, po twice daily for 14 days; type: functional, organism-based; settings: time 14.0 day
How it was run: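 Male C57BL/6 mice (7–8 weeks on arrival, one week acclimation) given bleomycin intranasally; prophylactic oral dosing twice daily for 14 days. Lungs scored histologically by Matsuse-modified Ashcroft score; 14–15 mice per group; Mann–Whitney vs bleomycin/vehicle.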

CYP2C19 = CYP2C19 (Homo sapiens, UniProt P33261); test: Inhibition of recombinant CYP2C19 (unknown origin) at 10 uM; type: ADME
CYP2C9 = CYP2C9 (Homo sapiens, UniProt P11712); test: Inhibition of recombinant CYP2C9 (unknown origin) at 10 uM; type: ADME
CYP3A4 = CYP3A4 (Homo sapiens, UniProt P08684); test: Inhibition of recombinant CYP3A4 (unknown origin) at 10 uM; type: ADME
Sequence of CYP3A4 (P08684 whole entry): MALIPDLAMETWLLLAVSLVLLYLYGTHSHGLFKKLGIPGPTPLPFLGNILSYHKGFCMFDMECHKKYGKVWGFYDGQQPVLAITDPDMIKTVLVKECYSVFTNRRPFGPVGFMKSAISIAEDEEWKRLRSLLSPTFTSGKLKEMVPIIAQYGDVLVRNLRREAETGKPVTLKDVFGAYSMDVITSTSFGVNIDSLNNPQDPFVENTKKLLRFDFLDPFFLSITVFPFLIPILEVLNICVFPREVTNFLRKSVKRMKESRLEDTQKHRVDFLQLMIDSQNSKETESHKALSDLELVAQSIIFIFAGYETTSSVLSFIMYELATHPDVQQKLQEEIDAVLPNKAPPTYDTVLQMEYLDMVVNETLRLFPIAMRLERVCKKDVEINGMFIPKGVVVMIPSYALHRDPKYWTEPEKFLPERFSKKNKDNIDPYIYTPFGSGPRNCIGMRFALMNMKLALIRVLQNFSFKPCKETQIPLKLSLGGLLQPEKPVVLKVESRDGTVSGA

T1 sequence (O95136 whole entry): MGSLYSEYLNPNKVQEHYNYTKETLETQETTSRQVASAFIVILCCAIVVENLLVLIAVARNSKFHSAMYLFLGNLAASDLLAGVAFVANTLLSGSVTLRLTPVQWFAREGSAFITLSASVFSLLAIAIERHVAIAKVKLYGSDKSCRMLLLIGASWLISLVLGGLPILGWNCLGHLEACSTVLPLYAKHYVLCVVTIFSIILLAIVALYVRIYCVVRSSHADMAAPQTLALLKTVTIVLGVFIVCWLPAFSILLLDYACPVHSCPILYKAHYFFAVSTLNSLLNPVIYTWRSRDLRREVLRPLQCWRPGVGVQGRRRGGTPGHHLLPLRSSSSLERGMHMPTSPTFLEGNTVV
Sequence of CYP2C19 (P33261 whole entry): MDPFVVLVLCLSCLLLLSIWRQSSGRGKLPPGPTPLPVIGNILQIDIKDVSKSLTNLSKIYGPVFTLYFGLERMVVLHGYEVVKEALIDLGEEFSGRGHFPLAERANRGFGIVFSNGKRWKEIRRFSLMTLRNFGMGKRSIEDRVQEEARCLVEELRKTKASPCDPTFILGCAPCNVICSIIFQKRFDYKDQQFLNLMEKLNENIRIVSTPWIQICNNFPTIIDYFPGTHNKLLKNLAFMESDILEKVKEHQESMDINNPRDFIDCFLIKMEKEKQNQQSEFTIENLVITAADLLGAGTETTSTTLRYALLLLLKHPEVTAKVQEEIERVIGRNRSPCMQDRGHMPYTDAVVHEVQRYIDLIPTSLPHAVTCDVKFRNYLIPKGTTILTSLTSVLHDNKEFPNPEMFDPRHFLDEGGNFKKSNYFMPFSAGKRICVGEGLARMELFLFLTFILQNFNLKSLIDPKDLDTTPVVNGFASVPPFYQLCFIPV
Sequence of CYP2C9 (P11712 whole entry): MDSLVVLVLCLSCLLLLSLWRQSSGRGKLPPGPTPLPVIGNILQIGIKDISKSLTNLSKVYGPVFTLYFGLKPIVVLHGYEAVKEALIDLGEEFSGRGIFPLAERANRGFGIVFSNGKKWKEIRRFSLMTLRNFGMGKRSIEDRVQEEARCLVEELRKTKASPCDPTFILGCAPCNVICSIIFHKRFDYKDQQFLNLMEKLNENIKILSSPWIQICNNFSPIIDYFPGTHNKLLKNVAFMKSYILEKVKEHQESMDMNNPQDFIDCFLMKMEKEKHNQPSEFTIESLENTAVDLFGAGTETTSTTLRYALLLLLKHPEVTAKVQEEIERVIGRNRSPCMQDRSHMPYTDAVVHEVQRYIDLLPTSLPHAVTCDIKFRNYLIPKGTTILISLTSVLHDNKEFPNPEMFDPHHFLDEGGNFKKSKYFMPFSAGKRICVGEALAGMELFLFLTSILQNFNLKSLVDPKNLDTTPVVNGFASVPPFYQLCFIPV

SMILES | IC50 [1] [µM] | IC50 [2] [µM] | IC50 [3] [nM] | CL free [4] [L/h/kg] | CL free [5] [L/h/kg] | EC50 [8] [µM] | other results
CCOc1cc(NC(=O)NCc2cc(C)c(Nc3cn(C)nc3C)cn2)cc(C(F)(F)F)n1 | 0.012 | 55 | 55 | 52 | 16 |  | 
Cc1cc(CNC(=O)Nc2cc(OCCO)nc(C(F)(F)F)c2)nnc1-c1cn(C)nc1C(F)(F)F | 348 | 704 | 704 | 6.1 | < 1.4 |  | IC50 [6]: 0.81 µM; fIC50 [7]: 87 nM
Cc1cc(CNC(=O)Cc2ccc(Cl)c(Cl)c2)ncc1-c1cn(C)nc1C | > 19 |  |  | 226 |  |  | IC50 ([2]; cho): Not Active
Cc1cc(C#N)nc(NNC(=O)Nc2cc(Cl)nc(Cl)c2)c1 | > 6.6 |  |  |  |  | > 23 | 
Cc1cc(CNC(=O)Nc2cc(OCCN(C)C)nc(C(F)(F)F)c2)nnc1-c1cn(C)nc1C(F)(F)F | 2140 | > 10000 | > 10000 | < 5.4 | 1.4 |  | 
CCOc1cc(NC(=O)NCc2cc(C)c(-c3cn(C)nc3C(F)(F)F)nn2)cc(C)n1 | 54 | 242 | 242 | < 3.5 | < 0.9 |  | IC50 [6]: 0.194 µM; fIC50 [7]: 15 nM
Cc1cc(NNC(=O)Nc2cc(Cl)nc(Cl)c2)ncc1-c1cn(C)nc1C | > 1.4 | 0.8 |  |  |  | > 23 | IC50 [9]: 0.19 µM
CCOc1nc(C#N)cc(NC(=O)NCc2cc(C)c(-c3cn(C)nc3C(F)(F)F)nn2)c1C | 7.1 | 24 | 24 | < 9.8 | < 2.1 |  | IC50 [6]: 0.017 µM; fIC50 [7]: 0.19 nM
Cc1cc(NNC(=O)Nc2cc(Cl)nc(Cl)c2)ncc1-c1ccn(C)n1 | 4 | 9.3 |  |  |  | > 23 | 
Cc1ccc(=O)n(-c2ccccc2)c1 |  |  |  |  |  |  | Activity (Mus musculus): Active
CCOc1nc(C)cc(NC(=O)NCc2cc(C)c(-c3cn(C)nc3C(F)(F)F)nn2)c1Cl | 8.7 | 26 | 26 | 15 | < 1.5 |  | IC50 [6]: 0.049 µM; fIC50 [7]: 0.55 nM
CCOc1nc(C)cc(NC(=O)NCc2cc(C)c(-c3cn(C)nc3C(F)(F)F)nn2)c1C#N | > 20 | > 20000 | > 20000 | 136 |  |  | IC50 [6]: > 30 µM
CCOc1cc(NC(=O)NCc2cc(C)c(-c3cn(C)nc3C(F)(F)F)cn2)cc(Cl)n1 | 0.011 | 22 | 22 | 27 | 9 |  | inhibition at 10 µM (CYP2C19): 100%; inhibition at 10 µM (CYP2C9): 83%; inhibition at 10 µM (CYP3A4): 83%
CCOc1nc(Cl)cc(NC(=O)NCc2cc(C)c(-c3cn(C)nc3C(F)(F)F)nn2)c1C | 8.8 | 15 | 15 | < 32 | < 7.6 |  | IC50 [6]: 0.032 µM; fIC50 [7]: 0.16 nM
Cc1cc(NNC(=O)Nc2cc(Cl)nc(Cl)c2)nc(C(=O)N(C)C)c1 | > 19 |  |  |  |  | > 23 | 
Cc1cc(CNC(=O)Nc2cc(Cl)nc(Cl)c2)ncc1-c1cn(C)nc1C | 0.3 | 0.77 | 0.77 | 12 |  |  | 
Cc1cc(NNC(=O)Nc2cc(Cl)nc(Cl)c2)nc(C(=O)NC2CC2)c1 | 4.5 |  |  |  |  | > 23 | 
CCOc1cc(NC(=O)NCc2cc(C)c(N3CC(C)OC(C)C3)cn2)cc(Cl)n1 (stereo not given) | 0.016 | 105 | 105 | 30 | 7.5 |  | 
Cc1cc(NNC(=O)Nc2cc(Cl)nc(Cl)c2)ncc1-c1cnn(C)c1 | 2.6 | 3.4 |  |  |  | > 23 | IC50 [9]: 1.2 µM

SMILES | IC50 [1] [µM] | IC50 [2] [µM] | IC50 [3] [nM] | CL free [4] [L/h/kg] | CL free [5] [L/h/kg] | EC50 [8] [µM] | other results
Cc1cc(CNC(=O)c2cc3c(Cl)cc(Cl)cc3[nH]2)ncc1-c1cn(C)nc1C | 0.11 | 0.61 | 0.61 | > 47 |  |  | 
Cc1cc(CNC(=O)Nc2cc(Cl)nc(OCC(F)F)c2)nnc1-c1cn(C)nc1C(F)(F)F | 7.2 | 36 | 36 | < 10 | < 3 |  | IC50 [6]: 0.071 µM; fIC50 [7]: 1.3 nM
Cc1cc(CO)nc(NNC(=O)Nc2cc(Cl)nc(Cl)c2)c1 | > 6.6 | 31 |  |  |  | > 23 | 
CCOC(=O)c1cc(C)cc(NNC(=O)Nc2cc(Cl)nc(Cl)c2)n1 | 0.76 | 2.1 |  |  |  | > 23 | IC50 [9]: 0.3 µM
COCCOc1cc(NC(=O)NCc2cc(C)c(-c3cn(C)nc3C(F)(F)F)nn2)cc(Cl)n1 | 412 | 640 | 640 | 19 | < 1.4 |  | IC50 [6]: 3.22 µM
CCOc1nc(Cl)cc2nc(NCc3cc(C)c(-c4cn(C)nc4C)cn3)[nH]c12 | 0.033 | 2.25 | 2.25 | 82 |  |  | 
Cc1cc(CNC(=O)c2cc3c(Cl)nc(Cl)cc3[nH]2)ncc1-c1cn(C)nc1C | 0.89 | 1.3 | 1.3 | 38 |  |  | 
Cc1cc(CNC(=O)c2cc(Cl)nc(Cl)c2)ncc1-c1cn(C)nc1C | > 19 | > 100 | > 100 | 5.1 |  |  | 
Cc1cc(NNC(=O)Nc2cc(Cl)nc(Cl)c2)ncc1N(C)C | 3.6 | 5.3 |  |  |  | > 23 | 
Cc1cc(CNc2nc3cc(Cl)c(Cl)cc3[nH]2)ncc1-c1cn(C)nc1C | 0.009 | 0.43 | 0.43 | 155 |  |  | 
Cc1cc(CNC(=O)Nc2cc(OCC(O)CO)nc(C(F)(F)F)c2)nnc1-c1cn(C)nc1C(F)(F)F (stereo not given) | > 6.61 | > 11000 | > 11000 | < 4.6 | 1.9 |  | IC50 [6]: > 10 µM
Cc1cc(NNC(=O)Nc2cc(Cl)nc(Cl)c2)nc(C(=O)N(C)C2CC2)c1 | > 20 |  |  |  |  | > 23 | 
CCOc1cc(NC(=O)NCc2cc(C)c(-c3cn(C)nc3C)cn2)cc(Cl)n1 | 0.04 | 0.32 | 0.032 | 42 |  | 4.7 | 
Cc1cc(CNC(=O)Nc2cc(C(F)(F)F)nc(OCCO)c2C)nnc1-c1cn(C)nc1C(F)(F)F | 84 | 169 | 160 | 5.5 |  |  | IC50 [6]: 0.256 µM; fIC50 [7]: 5.4 nM
Cc1cc(NNC(=O)Nc2cc(Cl)nc(Cl)c2)nc(-c2ccc(F)cc2)c1 | 1.3 | 6.2 |  |  |  | > 23 | 
Cc1cc(CNC(=O)Nc2cc(Cl)cc(Cl)c2)ncc1-c1cn(C)nc1C | 0.16 | 0.3 | 0.3 | 159 |  |  | 
Cc1cc(NNC(=O)Nc2cc(Cl)nc(Cl)c2)nc(-c2cnn(C)c2)c1 | > 2.1 | 3.1 |  |  |  | > 23 | 
CCOc1cc(NC(=O)NCc2cc(C)c(-c3cn(C)nc3C(F)(F)F)nn2)cc(C#N)n1 | 11 | 35 | 35 | < 6.3 | < 1.7 |  | IC50 [6]: 0.067 µM; fIC50 [7]: 3 nM
Cc1cc(NNC(=O)Nc2cc(Cl)nc(Cl)c2)ncc1C#N | 6 | 7 |  |  |  | > 23 | 
